bIAP act: bovine intestinal alkaline phosphatase activators, primary screen, biochemical, bovine IAP, CDP-star luminescence | purified bovine IAP, 30 min; stronger effect = higher value; fold of DMSO-control signal, blank-subtracted | AID 1016, 2008 | 0.17% of 200,000 active | activation factor at 20 µM;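 active means activation factor of 2 or more at 20 µM, a signal rise over negative controls twice the positive control's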
mIAP inh: inhibitors of mouse IAP, primary screen, biochemical, luminescence, uHTS; AID 2806, 2010; inhibition, % at 10 µM; purified mouse IAP, CDP-Star luminescence, 30 min; 0.2% of 330,000 active;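 active means inhibition of at least 40% at 10 µM in the primary screen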;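 further: plate controls were DMSO with enzyme for no effect and no enzyme wells for full effect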
hIAP inh: human IAP inhibitors, primary screen, biochemical, luminescence, uHTS; Intestinal-type alkaline phosphatase (Homo sapiens), P09923; purified IAP, CDP-Star luminescence, 30 min; inhibition, % at 10 µM; 0.12% of 330,000 active; AID 2544, 2010;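 active means inhibition reaching a set limit with compound at 10 µM in the primary screen, cut at about 35% in these data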;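 further: plate controls were DMSO wells with enzyme for no effect and no-enzyme buffer wells for full effect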
Target sequence (P09923 whole entry, looked up): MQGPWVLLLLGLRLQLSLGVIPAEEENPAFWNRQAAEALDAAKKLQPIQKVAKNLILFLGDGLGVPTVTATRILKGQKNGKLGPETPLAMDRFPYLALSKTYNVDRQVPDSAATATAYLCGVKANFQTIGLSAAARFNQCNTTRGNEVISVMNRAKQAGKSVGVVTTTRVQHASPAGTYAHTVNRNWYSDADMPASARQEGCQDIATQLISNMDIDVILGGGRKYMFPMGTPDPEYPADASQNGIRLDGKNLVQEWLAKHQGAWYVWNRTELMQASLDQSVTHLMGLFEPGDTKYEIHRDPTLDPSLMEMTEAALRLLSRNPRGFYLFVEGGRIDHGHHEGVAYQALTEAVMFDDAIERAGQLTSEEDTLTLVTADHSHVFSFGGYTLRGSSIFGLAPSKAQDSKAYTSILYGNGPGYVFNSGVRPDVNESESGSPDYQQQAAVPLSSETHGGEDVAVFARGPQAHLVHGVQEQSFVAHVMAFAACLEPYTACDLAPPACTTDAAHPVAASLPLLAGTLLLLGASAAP
hIAP act: human IAP activators, primary screen, biochemical, luminescence, uHTS | AID 2524, 2010 | purified human IAP, CDP-Star luminescence, 30 min; stronger effect = higher value; 1 = vehicle-only enzyme, 0 = enzyme-free background | activation factor at 10 µM | 0.16% of 330,000 active | Intestinal-type alkaline phosphatase (Homo sapiens), P09923;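 active means activation factor of the enzyme at least 2-fold when tested at 20 µM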
mIAP activ: activators of mouse IAP, primary screen, biochemical, luminescence, uHTS; intestinal alkaline phosphatase [Mus musculus]; muIAP, CDP-Star luminescence, 30 min; stronger effect = higher value; 1 = vehicle-only enzyme signal, 0 = enzyme-free wells; activation factor at 10 µM; 0.24% of 330,000 active;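 active means activation factor of at least 2 at 20 µM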
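System: mouse IAP enzyme. Reagent: CDP-Star chemiluminescent phosphatase substrate. Benchmarks: DMSO wells, no-enzyme wells. Times: 30 min enzyme-substrate-compound incubation at room temperature. Detection: luminescence from enzymatic CDP-Star hydrolysis. Doses: test compounds delivered from DMSO solution.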
bIAP inhibitor: bovine intestinal alkaline phosphatase inhibitors, primary screen, selectivity assay for TNAP inhibitor project, biochemical, bovine IAP, CDP-star luminescence; inhibition, % at 20 µM; alkaline phosphatase, intestinal [Bos taurus]; 190,000 tested, under 10 active; purified bovine IAP, 30 min;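 active means over 50% inhibition of intestinal alkaline phosphatase at 20 µM in the single-dose screen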
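Assay system – bovine IAP enzyme · Quantity – bovine IAP at 1/65,000,000 final dilution · Detection – CDP-star luminescence signal · Times – 30 min reaction at room temperature · Also added – CDP-star substrate at 30 µM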
hIAP act confirm: human IAP activators, confirmation, biochemical, luminescence, single concentration, uHTS hits; shares compounds with hIAP act; purified IAP, CDP-Star luminescence, 30 min; stronger effect = lower value; 10% of 880 active; activation (%Activity, negative = activation), % at 8.3 µM;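 active means at least twofold enzyme activation in any of six single-dose repeats, which the averaged readout prints as negative percent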
* marks the source's active call; other numbers are inactive results. Sampled rows, rich in hits. Any-hit rate of the full collection: about 0.79%.

Results for COc1ccc(C2=NN(C3=NN=C(N)Cc4ncnn43)C(O)(C(F)(F)F)C2)cc1 (configuration not stated) ?
bIAP act: 1.7; mIAP inh: 14; hIAP inh: -160; hIAP act: 2.6*; mIAP activ: 0.86; bIAP inhibitor: -72; hIAP act confirm: 42

What do the screens show for `COc1ccc(/C=C2/C(=O)N(c3ccccc3)N=C2C)cc1OC`?
mIAP inh: 5; hIAP inh: -25; hIAP act: 1.2; mIAP activ: 0.95

Results for COc1cccc(-c2nc(CS(=O)(=O)CC(=O)Nc3cc(OC)ccc3OC)c(C)o2)c1 ?
mIAP inh: 3; hIAP inh: 36*; hIAP act: 0.64; mIAP activ: 0.97; hIAP act confirm: 31

What do the screens show for `C=CCN(C(=O)c1csnn1)C(C(=O)NC1CCCCC1)c1ccc(F)cc1` (configuration not stated)?
mIAP inh: 5; hIAP inh: 13; hIAP act: 0.87; mIAP activ: 0.95

Results for O=C1/C(=C\c2cccc(O)c2)SC(=S)N1Cc1ccccc1 ?
mIAP inh: 21; hIAP inh: -11; hIAP act: 1.1; mIAP activ: 0.79

What do the screens show for `COc1ccccc1NS(=O)(=O)c1cc([N+](=O)[O-])ccc1N/N=C/c1c[nH]c2ccccc12`?
bIAP act: 0.5; mIAP inh: 22; hIAP inh: 11; hIAP act: 0.89; mIAP activ: 0.78; bIAP inhibitor: 47

Results for COc1ccc(/C=N/NC(=O)c2cnccn2)cc1O ?
bIAP act: 1; mIAP inh: -2; hIAP inh: -12; hIAP act: 1.1; mIAP activ: 1; bIAP inhibitor: -1

What do the screens show for `Cc1ccc(S(=O)(=O)NC(CC(=O)NCC2CCCO2)c2ccco2)cc1` (configuration not stated)?
bIAP act: 1; mIAP inh: -15; hIAP inh: 39*; hIAP act: 0.61; mIAP activ: 1.1; bIAP inhibitor: 2; hIAP act confirm: -3

Results for CC(C)NC(=O)/C(C#N)=C\c1ccc(N(C)C)o1 ?
bIAP act: 0.6; mIAP inh: 15; hIAP inh: 35*; hIAP act: 0.65; mIAP activ: 0.85; bIAP inhibitor: 40; hIAP act confirm: 4

What do the screens show for `CC(C)(C)OC(=O)NCCCCCc1cn([C@@H](CO)C(=O)NCCCCCCCCCCC(=O)N2CCN(C(=O)OC(C)(C)C)CC2)nn1`?
mIAP inh: -7; hIAP inh: 9; hIAP act: 0.91; mIAP activ: 1.1

How did O=C(c1ccco1)N(Cc1ccc(Cl)cc1)Cc1ccco1 do in these assays?
mIAP inh: -2; hIAP inh: 38*; hIAP act: 0.62; mIAP activ: 1; hIAP act confirm: -43

What do the screens show for `Cc1ccc(NC(=O)c2ccncc2)cc1[N+](=O)[O-]`?
bIAP act: 1.1; mIAP inh: -7; hIAP inh: -105; hIAP act: 2.1*; mIAP activ: 1.1; bIAP inhibitor: -12; hIAP act confirm: 54

Results for COc1cccc(-c2nc(CS(=O)(=O)CC(=O)Nc3ccccc3C)c(C)o2)c1 ?
mIAP inh: -3; hIAP inh: -32; hIAP act: 1.3; mIAP activ: 1

How did CCOc1cccc(/C=N/NC(=S)Nc2cc(S(=O)(=O)N3CCOCC3)ccc2N2CCOCC2)c1O do in these assays?
bIAP act: 1; mIAP inh: 0; hIAP inh: -114; hIAP act: 2.1*; mIAP activ: 1; bIAP inhibitor: 2; hIAP act confirm: 1
